# Experimental data: ChEMBL document CHEMBL3351942, “Rexinoids isolated from Sophora tonkinensis with a gene expression profile distinct from the synthetic rexinoid bexarotene” (J Nat Prod, 2014)
# Activity calls are given as the source filed them. The rule behind the calls is not given here.
# Tests used:
# [1] = molecular target: T1, Oxysterols receptor LXR-alpha (Homo sapiens) (UniProt Q13133); assay: Activation of human LXR-alpha expressed in HEK293 cells coexpressing with pGL4.1-DR4-Luc after 24 hrs by luciferase reporter gene assay; assay type: cell-based
# T1 sequence (whole entry): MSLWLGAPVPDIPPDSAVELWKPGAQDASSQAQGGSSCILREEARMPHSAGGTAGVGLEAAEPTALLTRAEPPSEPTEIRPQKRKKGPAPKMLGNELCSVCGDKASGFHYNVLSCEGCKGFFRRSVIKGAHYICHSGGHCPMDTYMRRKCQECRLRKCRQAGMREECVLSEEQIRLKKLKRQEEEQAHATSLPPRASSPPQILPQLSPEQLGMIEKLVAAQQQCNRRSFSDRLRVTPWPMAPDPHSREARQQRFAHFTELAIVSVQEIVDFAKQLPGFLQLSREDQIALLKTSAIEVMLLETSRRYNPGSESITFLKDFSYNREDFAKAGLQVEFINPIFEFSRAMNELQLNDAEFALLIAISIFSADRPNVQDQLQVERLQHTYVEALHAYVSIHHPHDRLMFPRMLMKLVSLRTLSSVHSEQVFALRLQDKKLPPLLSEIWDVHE
# RAW264.7 [2] = assay: Activation of RXR/LXR heterodimer in mouse RAW264.7 cells assessed as increase in ABCA1 mRNA level at 10 uM by quantitative RT-PCR analysis; assay type: cell-based
# Procedure, shortened: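 RAW264.7 macrophages in DMEM/10% FBS, exposed 24 h with or without LXR agonist T0901317; ABCA1 mRNA by SYBR green qRT-PCR, β-actin-normalized, fold vs vehicle; means ± SD of three determinants, one of three independent experiments; one-way ANOVA, Bonferroni.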
# RAW264.7 [3] = assay: Activation of RXR/LXR heterodimer in mouse RAW264.7 cells assessed as increase in ABCA1 protein level at 10 uM after 24 hrs by Western blotting analysis; assay type: cell-based
# 3T3-L1 = assay: Activation of PPARgamma/RXR heterodimer in mouse 3T3-L1 cell assessed as induction of adipogenesis at 10 uM after 6 days by Oil red O-staining; assay type: cell-based
# Procedure, shortened: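 3T3-L1 cells grown to confluence, 2 days later induced 48 h with 10% FBS, 5 μg/mL insulin, 0.25 μM dexamethasone, 0.5 mM IBMX, then 48 h insulin-only medium; compounds in DMSO added to postdifferentiation medium for 4 days. Formalin-fixed (10%, 1 h, RT), stained with Oil red O, washed, visualized.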
# [4] = Activation of LXR in mouse C2C12 cells assessed as induction of ApoD mRNA expression at 10 uM after 24 hrs by quantitative RT-PCR analysis; assay type: cell-based
# Procedure, shortened: (§1)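 C2C12 myoblasts grown in DMEM/10% FBS, differentiated at confluence in 2% horse serum, medium changed every other day for 5 days; myotubes treated 24 h with or without T0901317 (1 μM). Total RNA, DNase-treated, oligo(dT) RT from 0.5 μg, SYBR green qPCR; normalized to β-actin (delta-delta Ct), fold over vehicle; mean ± SD of four determinants, one of two experiments.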
# [5] = Activation of LXR in mouse C2C12 cells assessed as induction of LPL mRNA expression at 10 uM after 24 hrs by quantitative RT-PCR analysis; assay type: cell-based
# [6] = Activation of LXR in mouse C2C12 cells assessed as induction of ABCA1 mRNA expression at 10 uM after 24 hrs in presence of T0901317 by quantitative RT-PCR analysis; assay type: cell-based; procedure, shortened: as §1
# [7] = Activation of LXR in mouse C2C12 cells assessed as induction of LPL mRNA expression at 10 uM after 24 hrs in presence of T0901317 by quantitative RT-PCR analysis; assay type: cell-based; procedure, shortened: as §1
# [8] = Activation of LXR in mouse C2C12 cells assessed as induction of SREBP1 mRNA expression at 10 uM after 24 hrs in presence of T0901317 by quantitative RT-PCR analysis; assay type: cell-based; procedure, shortened: as §1
# [9] = molecular target: T2, Peroxisome proliferator-activated receptor delta (Mus musculus) (UniProt P35396); assay: Activation of PPARdelta in mouse C2C12 cells assessed as induction of FABP3 mRNA expression at 10 uM after 24 hrs in presence of GW501516 by quantitative RT-PCR analysis; assay type: cell-based
# T2 sequence (whole entry): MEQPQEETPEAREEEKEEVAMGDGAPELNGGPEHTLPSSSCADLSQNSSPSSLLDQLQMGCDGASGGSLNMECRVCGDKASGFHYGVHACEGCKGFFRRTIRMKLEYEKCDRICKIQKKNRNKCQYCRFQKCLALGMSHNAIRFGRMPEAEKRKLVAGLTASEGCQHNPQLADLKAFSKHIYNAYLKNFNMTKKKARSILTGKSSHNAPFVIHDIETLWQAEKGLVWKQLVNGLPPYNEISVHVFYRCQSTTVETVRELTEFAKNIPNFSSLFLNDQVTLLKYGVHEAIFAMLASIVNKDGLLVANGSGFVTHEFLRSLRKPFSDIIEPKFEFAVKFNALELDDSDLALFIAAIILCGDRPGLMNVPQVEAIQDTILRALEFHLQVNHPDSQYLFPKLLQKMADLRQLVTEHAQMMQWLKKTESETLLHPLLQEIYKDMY
# Procedure, shortened: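 Differentiated C2C12 myotubes (2% horse serum, 5 days) exposed 24 h with or without PPARδ agonist GW501516 (1 μM). mRNA quantified by SYBR green real-time RT-PCR, normalized to β-actin by delta-delta Ct, and expressed as fold induction vs vehicle; means ± SD of four determinants from one of two independent experiments; one-way ANOVA with Bonferroni.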
# [10] = molecular target: T3, Retinoic acid receptor RXR-alpha (Homo sapiens) (UniProt P19793); assay: Binding affinity to RXRalpha (unknown origin) by receptor-SRC1 cofactor complex formation assay
# T3 sequence (whole entry): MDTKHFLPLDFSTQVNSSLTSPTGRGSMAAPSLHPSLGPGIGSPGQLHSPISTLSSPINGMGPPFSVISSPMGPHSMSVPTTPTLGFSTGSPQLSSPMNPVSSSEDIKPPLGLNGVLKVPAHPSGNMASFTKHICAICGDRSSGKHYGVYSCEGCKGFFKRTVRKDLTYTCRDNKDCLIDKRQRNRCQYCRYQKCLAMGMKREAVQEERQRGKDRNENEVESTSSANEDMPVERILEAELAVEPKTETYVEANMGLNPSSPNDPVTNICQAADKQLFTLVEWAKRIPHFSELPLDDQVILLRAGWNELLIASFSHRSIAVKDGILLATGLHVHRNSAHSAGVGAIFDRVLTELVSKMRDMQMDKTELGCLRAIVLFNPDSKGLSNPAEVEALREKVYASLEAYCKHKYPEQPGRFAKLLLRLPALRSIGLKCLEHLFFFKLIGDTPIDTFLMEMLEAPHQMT
# Procedure, shortened: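 Ligand-dependent binding of RXR isotype to coactivator SRC-1 in an NR cofactor kit, detected with HRP-conjugated anti-RXR antibody at OD450. The full agonist CD3254 defined 100% and vehicle 0%. Efficacy was taken as maximum B/Bmax% and potency as EC50.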
# [11] = Activation of LXR in mouse C2C12 cells assessed as induction of FAS mRNA expression at 10 uM after 24 hrs by quantitative RT-PCR analysis; assay type: cell-based; procedure, shortened: as §1
smiles,measurement,setting,value
CC(C)=CCc1cc([C@@H]2CC(=O)c3ccc(O)c(CC=C(C)C)c3O2)cc2c1OC(C(C)(C)O)C2 (some centres not stated),Activity,[1],inactive
same,Activity,RAW264.7 [2],Active
same,Activity,RAW264.7 [3],Active
same,Activity,3T3-L1,Active
same,Activity,[4],Active
same,Activity,[5],Active
same,Activity,[6],Active
same,Activity,[7],Active
same,Activity,[8],inactive
same,Activity,[9],Active
same,Activity,[10],inactive
same,Activity,[11],inactive
